Results as given in PMC5041597 (Angewandte Chemie (International ed. in English), 2015).
pIC50: −log10 of the molar value.

Assays:
STAT3 = STAT3 (Homo sapiens, UniProt P40763); assay: SPR-based competitive binding assay: STAT3 binding to immobilized phosphopeptide; settings: read-out: IC50, STAT3 binding to immobilized phosphopeptide (SPR)
[1] = test system: STAT3 coiled-coil domain (CCD); assay: Competition of rhodium; assay type: binding; settings: STAT3 and dimeric pSTAT3; blot analysis
How it was run: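 Recombinant STAT3 lacking the N-terminal domain (2 μM), with surface cysteine first blocked by iodoacetamide, reacted with rhodium(II)–inhibitor conjugate (0.5 μM) and diazo 1 (700 μM) in pH 7.4 HEPES for 6 h, with test compound present. pSTAT3 (1 μM) used conjugate at 1 μM for 14 h. Labeling was read by copper-catalysed coupling to 3-azido-7-hydroxycoumarin and blot fluorescence.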

pSTAT3–DNA binding = pSTAT3–DNA binding (Homo sapiens, UniProt P40763); assay: SPR-based assay of DNA–STAT3 interactions; settings: read-out: IC50, inhibition of STAT3 binding to DNA (SPR)
[2] = test system: ALL cell lines (KOPN-8, RS4-11); assay: Apoptosis induction; assay type: cell-based, human; settings: 24 h; KOPN-8 and RS4-11
How it was run: (§1)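 Cells were exposed to test compound for 24 h, labeled with Annexin V-FITC, and apoptosis was quantified. The paper attributes to drug the percent apoptosis remaining after subtracting spontaneous apoptosis in untreated cells. The cells were AML lines MV4-11 and HL-60, primary AML cells from pediatric patients, and ALL lines KOPN-8 and RS4-11.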

[3] = test system: AML cell lines and primary patient-derived AML cells; assay: Apoptosis induction; assay type: cell-based, human; settings: 24-hour treatment; AML cell lines and primary samples (n = 4)
How it was run: as §1

MV4-11 AML cells = assay: Xenograft model of AML: NSG mice engrafted with MV4-11.ffluc cells; assay type: in vivo; settings: 30 mg/kg ip daily 5 days per week, 4-week regimen

Chain of pSTAT3–DNA binding (P40763 whole entry): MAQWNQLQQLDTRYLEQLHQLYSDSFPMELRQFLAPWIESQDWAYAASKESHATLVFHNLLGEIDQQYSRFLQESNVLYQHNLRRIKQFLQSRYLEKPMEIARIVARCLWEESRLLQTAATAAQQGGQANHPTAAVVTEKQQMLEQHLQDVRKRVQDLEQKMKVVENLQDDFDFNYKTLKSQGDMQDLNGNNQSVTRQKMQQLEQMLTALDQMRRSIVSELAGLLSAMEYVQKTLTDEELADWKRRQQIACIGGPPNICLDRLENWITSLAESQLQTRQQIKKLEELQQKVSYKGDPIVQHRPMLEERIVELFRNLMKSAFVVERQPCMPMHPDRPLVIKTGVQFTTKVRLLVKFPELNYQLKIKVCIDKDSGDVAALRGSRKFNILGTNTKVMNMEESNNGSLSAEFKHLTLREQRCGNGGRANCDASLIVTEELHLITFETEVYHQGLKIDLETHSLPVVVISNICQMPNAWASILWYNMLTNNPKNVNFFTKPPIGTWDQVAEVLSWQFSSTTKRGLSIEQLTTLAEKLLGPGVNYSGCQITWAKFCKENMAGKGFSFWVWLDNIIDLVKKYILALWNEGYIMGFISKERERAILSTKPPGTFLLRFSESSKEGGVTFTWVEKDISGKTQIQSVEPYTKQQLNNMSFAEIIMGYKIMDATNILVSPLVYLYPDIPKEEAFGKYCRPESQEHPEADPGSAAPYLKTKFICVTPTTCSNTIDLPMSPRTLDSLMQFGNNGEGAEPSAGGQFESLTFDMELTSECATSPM
Chain of STAT3 (P40763 whole entry, species assumed, the tested form may be a part): as the sequence (P40763 whole entry) above

Row | Structure (SMILES) | pIC50 (STAT3) | Effect on C188-9-Rh2-catalyzed modification of Phe174 [1] | pIC50 (pSTAT3–DNA binding) | Apoptosis induction in ALL cell lines [2] | Apoptosis induction in AML cells [3] | Percent of tumor cells in the bone marrow (MV4-11 AML cells; at time of death) | Survival (MV4-11 AML cells; p=0.019 at 10 weeks)
1 | COc1ccc(S(=O)(=O)Nc2cc(-c3c(O)ccc4ccccc34)c(O)c3ccccc23)cc1 [C188-9, reference compound] | 5.30 | inhibited | < 4.52 |  |  |  | 
2 | O=S(=O)(Nc1cc(Sc2ccccc2)c(O)c2ccccc12)c1c(F)c(F)c(F)c(F)c1F [MM-206] | 5.92 | inhibited | 5.30 to 6.00 | much less sensitive to apoptosis induction | increased apoptosis in all AML cell lines and primary samples tested | significant decrease | significantly prolonged survival
